From ChEMBL document CHEMBL3091413, “Fine molecular tuning at position 4 of 2H-chromen-2-one derivatives in the search of potent and selective monoamine oxidase B inhibitors” (Eur J Med Chem, 2013)

How the values were obtained:
[1] = target: T1, MAO-A (amine oxidase [flavin-containing] A) (Rattus norvegicus, UniProt P21396); experiment: Inhibition of Sprague-Dawley rat MAO-A using Kynuramine as substrate assessed as formation of 4-hydroxyquinoline at 10 uM preincubated for 5 mins prior to substrate addition measured for 5 mins by spectrophotometry; conditions: rat MAO-A enzyme preparation, probe kynuramine
T1 sequence (P21396 whole entry): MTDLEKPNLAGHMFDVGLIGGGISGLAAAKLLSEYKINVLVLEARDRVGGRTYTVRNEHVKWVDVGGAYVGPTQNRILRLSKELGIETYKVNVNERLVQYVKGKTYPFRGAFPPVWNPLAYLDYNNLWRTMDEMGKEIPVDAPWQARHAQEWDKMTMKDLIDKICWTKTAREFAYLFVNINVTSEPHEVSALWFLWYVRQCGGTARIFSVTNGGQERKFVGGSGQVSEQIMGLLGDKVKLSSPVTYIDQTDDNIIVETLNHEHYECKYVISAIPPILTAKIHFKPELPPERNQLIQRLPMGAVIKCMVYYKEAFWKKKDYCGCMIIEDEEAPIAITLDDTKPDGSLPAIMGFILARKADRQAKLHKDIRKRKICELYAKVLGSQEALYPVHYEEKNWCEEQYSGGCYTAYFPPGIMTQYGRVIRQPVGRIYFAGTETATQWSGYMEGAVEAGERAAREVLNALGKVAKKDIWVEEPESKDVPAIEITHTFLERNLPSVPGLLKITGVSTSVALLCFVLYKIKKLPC

[2] = target: T2, Amine oxidase [flavin-containing] B (Rattus norvegicus, UniProt P19643); experiment: Inhibition of Sprague-Dawley rat MAO-B using Kynuramine as substrate assessed as formation of 4-hydroxyquinoline preincubated for 5 mins prior to substrate addition measured for 5 mins by spectrophotometry
T2 sequence (P19643 whole entry): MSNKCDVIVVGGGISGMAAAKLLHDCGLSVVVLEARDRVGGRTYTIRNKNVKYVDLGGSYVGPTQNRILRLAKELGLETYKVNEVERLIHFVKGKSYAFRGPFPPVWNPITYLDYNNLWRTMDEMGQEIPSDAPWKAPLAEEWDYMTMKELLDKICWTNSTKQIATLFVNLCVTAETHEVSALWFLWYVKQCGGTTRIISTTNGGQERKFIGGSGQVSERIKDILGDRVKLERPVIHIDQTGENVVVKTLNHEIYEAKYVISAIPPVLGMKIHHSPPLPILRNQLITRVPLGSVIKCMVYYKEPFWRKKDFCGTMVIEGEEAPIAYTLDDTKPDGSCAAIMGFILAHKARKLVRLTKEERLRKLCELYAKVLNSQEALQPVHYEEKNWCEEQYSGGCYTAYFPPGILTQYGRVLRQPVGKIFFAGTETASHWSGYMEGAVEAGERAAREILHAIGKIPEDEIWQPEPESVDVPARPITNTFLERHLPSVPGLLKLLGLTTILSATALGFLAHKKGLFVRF

[3] = target: T3, Amine oxidase [flavin-containing] A (Rattus norvegicus, UniProt P21396); experiment: Inhibition of Sprague-Dawley rat MAO-A using Kynuramine as substrate assessed as formation of 4-hydroxyquinoline preincubated for 5 mins prior to substrate addition measured for 5 mins by spectrophotometry
T3 sequence (P21396 whole entry): T1 sequence (P21396 whole entry)
How it was run: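 Enzyme source: crude brain mitochondrial fraction from male Sprague-Dawley rats (200-250 g), decapitated. Brains were washed in ice-cold isotonic Na2HPO4/KH2PO4 buffer (pH 7.40) with sucrose, fractionated by differential centrifugation, and stored at -40 °C in isotonic phosphate buffer (pH 7.4) with KCl. Kynuramine oxidation to 4-hydroxyquinoline was monitored spectrophotometrically. Values are the mean of two or three independent experiments.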

Rattus norvegicus = organism: Rattus norvegicus; experiment: Selectivity ratio for Sprague-Dawley rat MAO-B to Sprague-Dawley rat MAO-A
How it was run: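 Selectivity index is pIC50 MAO-B minus pIC50 MAO-A (ΔpIC50), from the rat brain mitochondrial kynuramine assay.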

inhibition at 5 min, 10 µM [1] [%]	IC50 ([2]; read-out: pIC50 (converted)) [nM]	IC50 [3] [nM]	Selectivity ratio (Rattus norvegicus)	IC50 ([2]; read-out: IC50) [nM]	Structure (SMILES)
14	52.5	–	–	–	O=Cc1cc(=O)oc2cc(OCc3cccc(Cl)c3)ccc12
0	74.1	–	–	–	CCCOc1cc(=O)oc2cc(OCc3cccc(Br)c3)ccc12
23	100	–	–	–	COCOc1cc(=O)oc2cc(OCc3cccc(Cl)c3)ccc12
0	–	–	–	–	O=C(O)COc1cc(=O)oc2cc(OCc3cccc(Cl)c3)ccc12
16	871	–	–	–	O=c1cc(C(F)(F)F)c2ccc(OCc3cccc(Cl)c3)cc2o1
8.6	316	–	–	–	CSCOc1cc(=O)oc2cc(OCc3cccc(Cl)c3)ccc12
0	1820	–	–	–	CCOC(=O)COc1cc(=O)oc2cc(OCc3cccc(Cl)c3)ccc12
0	575	–	–	–	CCCOc1cc(=O)oc2cc(OCc3ccccc3)ccc12
25	263	–	–	–	CCOc1cc(=O)oc2cc(OCc3cccc(F)c3)ccc12
9	38900	–	–	–	O=C(COc1cc(=O)oc2cc(OCc3cccc(Cl)c3)ccc12)N1CCCCC1
5.3	61.7	–	–	–	CCCOc1cc(=O)oc2cc(OCc3cccc(Cl)c3)ccc12
49	14.1	–	–	–	O=c1cc(CO)c2ccc(OCc3cccc(Br)c3)cc2o1
–	38.9	282	–	–	CC(=O)Nc1cc(=O)oc2cc(OCc3cccc(Cl)c3)ccc12
–	7.41	5250	–	–	Cc1cc(=O)oc2cc(OCc3cccc(Cl)c3)ccc12
40	11	–	–	–	CNCc1cc(=O)oc2cc(OCc3cccc(Br)c3)ccc12
3.2	204	–	–	–	CCCNCc1cc(=O)oc2cc(OCc3cccc(Cl)c3)ccc12
10	501	–	–	–	CN(C)C(=O)COc1cc(=O)oc2cc(OCc3cccc(Cl)c3)ccc12
–	5.25	10200	–	–	O=c1cc(CO)c2ccc(OCc3cccc(Cl)c3)cc2o1
0	39.8	–	–	–	CC(=O)c1cc(=O)oc2cc(OCc3cccc(Cl)c3)ccc12
3.2	12900	–	–	–	O=C(COc1cc(=O)oc2cc(OCc3cccc(Cl)c3)ccc12)N1CCOCC1
48	28.8	–	–	–	CCc1cc(=O)oc2cc(OCc3cccc(Cl)c3)ccc12

inhibition at 5 min, 10 µM [1] [%]	IC50 ([2]; read-out: pIC50 (converted)) [nM]	IC50 [3] [nM]	Selectivity ratio (Rattus norvegicus)	IC50 ([2]; read-out: IC50) [nM]	Structure (SMILES)
0	–	–	–	–	CCNC(=O)Nc1cc(=O)oc2cc(OCc3cccc(Cl)c3)ccc12
2.5	126	–	–	–	CCOc1cc(=O)oc2cc(OCc3cccc(Br)c3)ccc12
0	759	–	–	–	CCOc1cc(=O)oc2cc(OCc3ccccc3)ccc12
0	7760	–	–	–	CC(C)Nc1cc(=O)oc2cc(OCc3cccc(Cl)c3)ccc12
14	234	–	–	–	NC(=O)c1cc(=O)oc2cc(OCc3cccc(Cl)c3)ccc12
49	36.3	–	–	–	COc1cc(=O)oc2cc(OCc3cccc(F)c3)ccc12
0	2090	–	–	–	O=c1cc(O)c2ccc(OCc3cccc(F)c3)cc2o1
–	8.71	4070	–	–	CNc1cc(=O)oc2cc(OCc3cccc(Cl)c3)ccc12
3	24500	–	–	–	CC(C)Oc1cc(=O)oc2cc(OCc3cccc(Cl)c3)ccc12
0	9770	–	–	–	O=c1cc(Nc2ccccc2)c2ccc(OCc3cccc(Cl)c3)cc2o1
–	47.9	4170	–	–	Nc1cc(=O)oc2cc(OCc3cccc(Cl)c3)ccc12
21	589	–	–	–	CCOC(=O)Nc1cc(=O)oc2cc(OCc3cccc(Cl)c3)ccc12
6	479	–	–	–	O=c1cc(O)c2ccc(OCc3cccc(Cl)c3)cc2o1
22	77.6	–	–	–	CC(O)c1cc(=O)oc2cc(OCc3cccc(Cl)c3)ccc12 (centres undefined)
17	45.7	–	–	–	N#CCOc1cc(=O)oc2cc(OCc3cccc(Cl)c3)ccc12
2	9120	–	–	–	O=c1cc(O)c2ccc(OCc3ccccc3)cc2o1
27	5.75	–	–	–	COc1cc(=O)oc2cc(OCc3cccc(Br)c3)ccc12
22	100	–	–	–	COc1cc(=O)oc2cc(OCc3ccccc3)ccc12
0	490	–	–	–	O=c1cc(O)c2ccc(OCc3cccc(Br)c3)cc2o1
–	20.9	8910	–	–	O=c1cc(Cl)c2ccc(OCc3cccc(Cl)c3)cc2o1
0	–	–	–	–	O=C(O)c1cc(=O)oc2cc(OCc3cccc(Cl)c3)ccc12

inhibition at 5 min, 10 µM [1] [%]	IC50 ([2]; read-out: pIC50 (converted)) [nM]	IC50 [3] [nM]	Selectivity ratio (Rattus norvegicus)	IC50 ([2]; read-out: IC50) [nM]	Structure (SMILES)
16	1700	–	–	–	O=c1cc(CN2CCCC2)c2ccc(OCc3cccc(Cl)c3)cc2o1
21	43.7	–	–	–	O=c1cc(CCl)c2ccc(OCc3cccc(Cl)c3)cc2o1
0	–	–	–	–	CN(C)C(=O)Cc1cc(=O)oc2cc(OCc3cccc(Cl)c3)ccc12
1.1	447	–	–	–	CCCCNCc1cc(=O)oc2cc(OCc3cccc(Cl)c3)ccc12
22	26.9	–	–	–	CC(=O)COc1cc(=O)oc2cc(OCc3cccc(Cl)c3)ccc12
11	33.9	–	–	–	CNC(=O)COc1cc(=O)oc2cc(OCc3cccc(Cl)c3)ccc12
2	115	–	–	–	CCOc1cc(=O)oc2cc(OCc3cccc(Cl)c3)ccc12
11	2290	–	–	–	O=c1cc(CN2CCOCC2)c2ccc(OCc3cccc(Cl)c3)cc2o1
4.4	417	–	–	–	CCOC(=O)c1cc(=O)oc2cc(OCc3cccc(Cl)c3)ccc12
0	4070	–	–	–	O=c1cc(Oc2ccccc2)c2ccc(OCc3cccc(Cl)c3)cc2o1
28	209	–	–	–	O=c1cc(CCl)c2ccc(OCc3cccc(Br)c3)cc2o1
5.7	–	–	–	–	CN(C)Cc1cc(=O)oc2cc(OCc3cccc(Cl)c3)ccc12
23	102	–	–	–	N#Cc1cc(=O)oc2cc(OCc3cccc(Cl)c3)ccc12
–	3.31	24000	7240	3.1	NC(=O)COc1cc(=O)oc2cc(OCc3cccc(Cl)c3)ccc12
–	8.91	8910	–	–	NC(=O)COc1cc(=O)oc2cc(OCc3cccc(Br)c3)ccc12
–	28.2	9330	–	–	CCNc1cc(=O)oc2cc(OCc3cccc(Cl)c3)ccc12
–	7.76	11700	–	–	COc1cc(=O)oc2cc(OCc3cccc(Cl)c3)ccc12
48	219	–	–	–	O=c1cc(/C=N/O)c2ccc(OCc3cccc(Cl)c3)cc2o1
12	407	–	–	–	CCCOc1cc(=O)oc2cc(OCc3cccc(F)c3)ccc12
